Results taken from ChEMBL document CHEMBL3272132, “Centrally acting emetics. 10. Rigid dopamine congeners derived from octahydrobenzo[f]quinoline” (J Med Chem, 1976).
Calls of active or inactive are those of the source. The calls are words filed in the database; no cut-off is given here.

Key:
Felis catus [1] = test: Effect on 2 Hz stimulation of right cardioaccelerator nerve-induced positive chronotropic response in iv dosed cat assessed as inhibition of change in heart rate in presence of haloperidol; type: functional, organism-based
Procedure, shortened: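 Cat right cardioaccelerator nerve preparation with 2 Hz stimulation and heart-rate response recorded. Haloperidol (100 μg/kg) was given iv before the iv test compound, then inhibition of the nerve-evoked heart-rate increase was assessed.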

Canis familiaris [2] = test: In vivo agonist activity at dopamine receptor in sc dosed mongrel dog assessed as induction of emesis after 1 hr relative to apomorphine; type: functional, Canis lupus familiaris
Procedure, shortened: (§1)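 Mongrel dogs, five per dose, with doses spaced at 0.3 log intervals and given sc. Emetic episodes were counted for 1 h after dosing. Apomorphine hydrochloride served as reference standard.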

[3] = In vivo antagonist activity at dopamine receptor in pigeon assessed as inhibition of apomorphine-induced pecking behavior administered intramuscularly for 15 mins prior to apomorphine-challenge measured after 1 hr relative to control; type: functional, Columbidae
Procedure, shortened: (§2)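 Pigeons were pretreated im with compound 15 min before im apomorphine hydrochloride (1.6 μmol/kg), and pecking frequency was quantified. Five pigeons per dose, three antagonist doses spaced at 0.3 log intervals.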

[4] = In vivo antagonist activity at dopamine receptor in pigeon assessed as inhibition of apomorphine-induced pecking behavior administered intramuscularly for 15 mins prior to apomorphine-challenge measured after 1 hr; type: functional; details: Columbidae, im; procedure, shortened: as §2
Mus musculus = test: Hypothermic activity in mouse assessed as decrease in rectal temperature at 10 mg/kg, sc measured every 15 mins; type: functional; details: route subcutaneous
Felis catus [5] = species: Felis catus; test: Effect on 2 Hz transmural stimulation of right atrium-induced positive chronotropic response in cat assessed as inhibition of change in heart rate; type: functional, Cardiac atrium
Procedure, shortened: (§3)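 Isolated cat right atria in Feigan's solution under transmural field stimulation: 2 Hz, 5 ms pulses, maximal voltage, 10 s trains every 5 min, activating adrenergic terminals. After control heart-rate increases were established, compound was added to the bath and its effect was read 5 min later. Estimated ID50 or 50%-potentiation concentration in μM.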

Felis catus [6] = test: Effect on 2 Hz stimulation of right cardioaccelerator nerve-induced positive chronotropic response in iv dosed cat assessed as concentration required for 50% inhibition of change in heart rate; type: functional
Felis catus [7] = test: Effect on 2 Hz stimulation of right cardioaccelerator nerve-induced positive chronotropic response in iv dosed cat assessed as concentration required for 50% potentiation of change in heart rate; type: functional
Felis catus [8] = test: Effect on 2 Hz stimulation of right cardioaccelerator nerve-induced positive chronotropic response in cat assessed as potentiation of change in heart rate up to 3.5 umol/kg, iv; type: functional, organism-based
Canis familiaris [9] = test: In vivo antagonist activity at dopamine receptor in sc dosed mongrel dog assessed as inhibition of apomorphine-induced emesis pretreated for 15 mins followed by apomorphine-challenge measured after 1 hr; type: functional; details: Canis lupus familiaris
Procedure, shortened: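 Dogs were given compound sc 15 min before sc apomorphine hydrochloride (100 μg/kg). Emesis frequency over 1 h was compared with the apomorphine control value in the same dogs.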

Canis familiaris [10] = test: In vivo agonist activity at dopamine receptor in mongrel dog assessed as induction of emesis up to 5 mg/kg, sc after 1 hr; type: functional, organism-based; design: dose 5 mg/kg; details: Canis lupus familiaris; procedure, shortened: as §1
Canis familiaris [11] = test: Toxicity in sc dosed mongrel dog assessed as behavioral changes; type: organism-based, Canis lupus familiaris; details: in vivo
Felis catus [12] = species: Felis catus; test: Effect on 2 Hz transmural stimulation of right atrium-induced positive chronotropic response in cat assessed as concentration required for 50% potentiation of change in heart rate; type: functional, Cardiac atrium; procedure, shortened: as §3
Felis catus [13] = test: Effect on 2 Hz stimulation of right cardioaccelerator nerve-induced positive chronotropic response in cat assessed as potentiation of change in heart rate up to 3.3 umol/kg, iv; type: functional, organism-based
Columbidae = test: In vivo agonist activity at dopamine receptor in pigeon assessed as induction of pecking behavior administered intramuscularly after 1 hr; type: functional, organism-based
Procedure, shortened: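 Pigeons were given compound intramuscularly, and pecking frequency was recorded for 1 h afterwards. Apomorphine hydrochloride served as reference standard.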

Row | Compound | inhibition (Felis catus [1]) | fold change (FC) (Canis familiaris [2]) | fold change (FC) [3] | ED50 [4] [µmol/kg] | T (Mus musculus) [°C] | ID50 (Felis catus [5]) | Activity (Felis catus [6]) [µmol/kg] | Activity (Felis catus [7]) | Activity (Felis catus [8]) | ED50 (Canis familiaris [9]) [µmol/kg] | Activity (Canis familiaris [10]) | Activity (Canis familiaris [11]) | Activity (Felis catus [12]) [µM] | Activity (Felis catus [13]) | Activity (Columbidae)
1 | Br.CN1CCC[C@@H]2c3ccc(O)c(O)c3CC[C@@H]21 (relative stereo) | inactive | 0.02 | 0.2 | 8.3 | 1.6 | 4.7 ×10⁻² microM | 0.59 |  |  |  |  |  |  |  | 
2 | CN1CCC[C@@H]2c3ccccc3CC[C@@H]21 (relative stereo) |  |  | 0.61 | 2.7 | 1.6 |  |  | <=3.5 umol/Kg | inactive | 8.8 | inactive | Non-toxic | 1.6 |  | 
3 | Br.CN1CCC[C@H]2c3ccc(O)cc3CC[C@@H]21 (relative stereo) |  |  | 0.18 | 9 | 2.4 |  |  | <=3.3 umol/Kg |  | 4.3 | inactive | Non-toxic | 12.7 | inactive | 
4 | Br.CN1CCC[C@H]2c3cccc(O)c3CC[C@@H]21 (relative stereo) | inactive | 0.03 | 0.76 | 2.2 | 1.4 | 1 ×10⁻¹ microM | >2.1 |  |  |  |  | Non-toxic |  |  | 
5 | Br.CN1CCC[C@H]2c3ccc(O)c(O)c3CC[C@@H]21 (relative stereo) | inactive | 6.1 |  |  | 4.4 | 3.2 ×10⁻³ microM | 0.0052 |  |  |  |  |  |  |  | 
6 | COc1ccc2c(c1OC)CC[C@H]1[C@H]2CCCN1C (relative stereo) |  |  | 0.11 | 15.1 |  |  |  |  |  |  | inactive | Non-toxic |  |  | 
7 | Br.CN1CCC[C@@H]2c3ccc(O)cc3CC[C@@H]21 |  |  | 0.1 | 16.5 | 2.3 |  |  | <=3.3 umol/Kg |  | 10 | inactive | Non-toxic | 3.9 | inactive | 
8 | CN1CCC[C@H]2c3ccccc3CC[C@@H]21 (relative stereo) |  |  | 0.74 | 2.2 | 2.6 |  |  | <=3.5 umol/Kg | inactive | 4.1 | inactive | Non-toxic | 7.8 |  | 
9 | COc1ccc2c(c1OC)CC[C@H]1[C@@H]2CCCN1C (relative stereo) |  |  | 1 | 1.7 |  |  |  |  |  |  | inactive | Non-toxic |  |  | 
10 | Br.CN1CCC[C@@H]2c3cccc(O)c3CC[C@@H]21 (relative stereo) |  |  | 0.44 | 3.8 | 0 |  |  | >3.3 µmol/kg |  | 6 | inactive | Non-toxic |  |  | 
11 | CN1CCc2cccc3c2[C@H]1Cc1ccc(O)c(O)c1-3.CN1CCc2cccc3c2[C@H]1Cc1ccc(O)c(O)c1-3.Cl.Cl.O [APOMORPHINE HYDROCHLORIDE] |  |  |  |  | 3.6 |  |  |  |  |  |  | Non-toxic |  |  | Active
